Source: ChEMBL document CHEMBL1667803, “Inhibitory effects of ethacrynic acid analogues lacking the α,β-unsaturated carbonyl unit and para-acylated phenols on human cancer cells” (2011)
Active and inactive are the calls of the source. The calls are words filed in the database; no cut-off is given here.

Key:
Assay type in all cases: functional
LNCaP C4-2B [1] = experiment: […] human C4-2B cells assessed as reduction in cell viability after 24 hrs
Outline: (§1)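 MTT viability assay. Cells seeded at 1.5×10^4 per well in medium with 5% FBS and penicillin/streptomycin, then grown 24 h at 37 °C in 5% CO2. Treated 24 h at 1, 5, 10, 20, 40, 60, 80 and 100 μM. Half the medium was removed before adding MTT, and optical density was read. Three independent experiments were run per concentration. OD80/IC20 (20% inhibition) was read from the graphs.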

[2] = […] human Hs578Ts(i)8 cells assessed as reduction in cell viability after 24 hrs; outline: as §1
Homo sapiens = species: Homo sapiens; experiment: (§2) Inhibition of migration of human Hs578Ts(i)8 cells at 100 uM after 24 hrs
Outline: (§3)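 Wound-healing migration assay. Confluent monolayers were washed twice with PBS and scratched to leave a gap of about 1500 µm, then imaged. Fresh medium was added with or without compound, at concentrations set from the 24 h MTT assay. The wound was imaged again after 24 h. Migration was quantified against the earlier images as migratory velocity (µm/h).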

LNCaP C4-2B [3] = experiment: Inhibition of migration of human C4-2B cells at 100 uM after 24 hrs; outline: as §3
[4] = as §2; outline: as §3

CCOC(=O)COc1ccc(C(=O)CC)c(C)c1C
IC20 (LNCaP C4-2B [1]): > 100 µM
IC20 [2]: > 100 µM
inhibition (Homo sapiens): inactive
inhibition (LNCaP C4-2B [3]): inactive

C=C(CC)C(=O)c1ccc(OCC(=O)O)c(Cl)c1Cl [ETHACRYNIC ACID]
IC20 (LNCaP C4-2B [1]): 10 µM
IC20 [2]: 80 µM
inhibition (Homo sapiens): inactive
inhibition (LNCaP C4-2B [3]): inactive

CCC(=O)c1ccc(O)c(C)c1C
IC20 (LNCaP C4-2B [1]): > 100 µM
IC20 [2]: > 100 µM
inhibition at 100 µM [4]: 17%
inhibition (LNCaP C4-2B [3]): inactive

CCC(=O)c1ccc(OCC(=O)O)c(C)c1C
IC20 (LNCaP C4-2B [1]): > 100 µM
IC20 [2]: > 100 µM
inhibition (Homo sapiens): inactive
inhibition (LNCaP C4-2B [3]): inactive

CCC(=O)c1ccc(O)cc1C
IC20 (LNCaP C4-2B [1]): > 100 µM
IC20 [2]: > 100 µM
inhibition at 100 µM [4]: 86%
inhibition at 100 µM (LNCaP C4-2B [3]): 65%

CCCC(=O)c1ccc(OCC(=O)OCC)c(C)c1C
IC20 (LNCaP C4-2B [1]): 50 µM
IC20 [2]: > 100 µM
inhibition (Homo sapiens): inactive
inhibition (LNCaP C4-2B [3]): inactive

CCOC(=O)COc1ccc(C(=O)CC)c(C)c1
IC20 (LNCaP C4-2B [1]): > 100 µM
IC20 [2]: > 100 µM
inhibition at 100 µM [4]: 19%
inhibition at 100 µM (LNCaP C4-2B [3]): 23%

CCC(=O)c1ccc(O)cc1 [PAROXYPROPIONE]
IC20 (LNCaP C4-2B [1]): > 100 µM
IC20 [2]: > 100 µM
inhibition at 100 µM [4]: 28%
inhibition at 100 µM (LNCaP C4-2B [3]): 25%

CCCC(=O)c1ccc(OCC(=O)O)c(C)c1C
IC20 (LNCaP C4-2B [1]): > 100 µM
IC20 [2]: > 100 µM
inhibition (Homo sapiens): inactive
inhibition (LNCaP C4-2B [3]): inactive
